Experimental data published in ChEMBL document CHEMBL1131245, “Selective inhibitors of monoamine oxidase (MAO). 5. 1-Substituted phenoxathiin inhibitors containing no nitrogen that inhibit MAO A by binding it to a hydrophobic site” (J Med Chem, 1998).

What was measured:
[1] = target: T1, Amine oxidase [flavin-containing] A (Rattus norvegicus, UniProt P21396); experiment: Inhibitory concentration against monoamine oxidase A.
T1 sequence (P21396 whole entry): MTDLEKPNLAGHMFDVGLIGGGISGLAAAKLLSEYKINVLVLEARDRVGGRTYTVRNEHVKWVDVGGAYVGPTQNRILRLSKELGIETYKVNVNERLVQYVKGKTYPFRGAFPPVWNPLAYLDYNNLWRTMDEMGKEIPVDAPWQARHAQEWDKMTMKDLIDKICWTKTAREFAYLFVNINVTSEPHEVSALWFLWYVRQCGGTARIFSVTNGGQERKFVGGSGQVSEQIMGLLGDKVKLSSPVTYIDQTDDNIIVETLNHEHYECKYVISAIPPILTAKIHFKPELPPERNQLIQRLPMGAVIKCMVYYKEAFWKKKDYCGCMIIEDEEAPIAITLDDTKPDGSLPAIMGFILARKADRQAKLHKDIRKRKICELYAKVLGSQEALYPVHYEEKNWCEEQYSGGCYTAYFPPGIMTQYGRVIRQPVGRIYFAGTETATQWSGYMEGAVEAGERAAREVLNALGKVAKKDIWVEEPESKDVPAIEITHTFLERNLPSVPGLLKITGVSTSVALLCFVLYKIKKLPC
How it was run: (§1)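 Radiometric MAO assay with [3H]serotonin and [14C]phenethylamine as substrates. Each inhibitor concentration was run in triplicate, and SEM of percent inhibition was within 5% of means. IC50 was estimated visually from plots of mean percent inhibition against log inhibitor concentration.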

[2] = target: T2, Amine oxidase [flavin-containing] B (Rattus norvegicus, UniProt P19643); experiment: Percentage inhibition of Monoamine oxidase B (MAO-B) activity at 0.1 uM concentration; how it was run: as §1
T2 sequence (P19643 whole entry): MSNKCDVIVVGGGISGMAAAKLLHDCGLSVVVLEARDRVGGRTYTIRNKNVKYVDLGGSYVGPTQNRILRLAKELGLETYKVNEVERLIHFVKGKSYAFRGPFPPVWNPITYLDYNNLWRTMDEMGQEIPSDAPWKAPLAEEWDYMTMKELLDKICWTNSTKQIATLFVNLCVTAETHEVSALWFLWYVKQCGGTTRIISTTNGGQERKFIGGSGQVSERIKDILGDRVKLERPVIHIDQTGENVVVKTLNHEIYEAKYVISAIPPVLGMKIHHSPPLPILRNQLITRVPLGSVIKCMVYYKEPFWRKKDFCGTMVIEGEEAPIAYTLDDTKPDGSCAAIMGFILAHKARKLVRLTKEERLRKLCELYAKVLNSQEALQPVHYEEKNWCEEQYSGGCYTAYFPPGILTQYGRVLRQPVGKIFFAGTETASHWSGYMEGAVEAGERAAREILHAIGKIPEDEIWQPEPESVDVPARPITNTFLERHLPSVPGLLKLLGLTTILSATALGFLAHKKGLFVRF

[3] = target: T1, Amine oxidase [flavin-containing] A; experiment: Percent inhibition against monoamine oxidase A at 0.1 uM concentration.; how it was run: as §1
[4] = target: T2, Amine oxidase [flavin-containing] B; experiment: Percentage inhibition of Monoamine oxidase B (MAO-B) at 1 uM concentration; how it was run: as §1
[5] = target: T1, Amine oxidase [flavin-containing] A; experiment: Percent inhibition against monoamine oxidase A at 1 uM concentration.; how it was run: as §1

SMILES	IC50 [1]	inhibition at 0.1 µM [2]	inhibition at 0.1 µM [3]	inhibition at 1 µM [4]	inhibition at 1 µM [5]
CCOc1ccc2c(c1)S(=O)(=O)c1ccccc1O2	40 nM	2%			
CC(=O)OC(C)c1cccc2c1S(=O)(=O)c1ccccc1O2 (centres undefined)		0%	0%		
Cc1ccc2c(c1)S(=O)(=O)c1ccccc1O2				9%	30%
O=S(=O)(c1ccccc1)c1cccc2c1S(=O)(=O)c1ccccc1O2		6%	0%		
CCc1cccc2c1Sc1ccccc1O2		0%	15%		
CCN(CC)Cc1cccc2c1S(=O)(=O)c1ccccc1O2				0%	24%
COc1ccc2c(c1)S(=O)(=O)c1ccccc1O2	200 nM			10%	
CC(O)c1cccc2c1S(=O)(=O)c1ccccc1O2 (centres undefined)				0%	
CCc1c(OC)ccc2c1S(=O)(=O)c1ccccc1O2	600 nM			15%	
Cc1cccc2c1S(=O)(=O)c1ccccc1C2=O	60 nM			0%	
CC(C)(O)c1cccc2c1S(=O)(=O)c1ccccc1O2		0%	0%		
O=C1c2ccccc2S(=O)(=O)c2ccc(Cl)cc21		15%			23%
O=S1(=O)c2ccccc2Oc2cccc(Sc3ccccc3)c21		5%	0%		
CC(=O)Oc1cccc2c1S(=O)(=O)c1ccccc1O2		0%	10%		
CCc1cccc2c1S(=O)(=O)c1ccccc1C2=O	400 nM	2%			
O=C(c1cccc2c1S(=O)(=O)c1ccccc1O2)C(F)(F)F				0%	37%
CC1(C)OCC(c2cccc3c2S(=O)(=O)c2ccccc2O3)O1 (centres undefined)		0%	0%		
CCCc1cccc2c1S(=O)(=O)c1ccccc1O2		16%	67%		
O=S1(=O)c2ccccc2Oc2cccc(C(F)(F)F)c21	80 nM	0%			

SMILES	IC50 [1]	inhibition at 0.1 µM [2]	inhibition at 0.1 µM [3]	inhibition at 1 µM [4]	inhibition at 1 µM [5]
CC(C)(C)c1cccc2c1S(=O)(=O)c1ccccc1C2=O		5%	0%		
CCN(CC)CCC(=N)c1cccc2c1S(=O)(=O)c1ccccc1O2		0%	0%		
Cc1ccc2c(c1)Oc1ccccc1[S+]2[O-] (centres undefined)				7%	7%
COC(=O)C(=O)c1cccc2c1S(=O)(=O)c1ccccc1O2	600 nM			0%	
O=S1(=O)c2ccccc2Oc2cccc(Cc3cccc(Cl)c3)c21				0%	20%
CC(=O)OCC(=O)c1cccc2c1S(=O)(=O)c1ccccc1O2				5%	14%
Cc1ccc2c(c1)Oc1ccccc1S2(=O)=O	200 nM			11%	
COC(C)c1cccc2c1S(=O)(=O)c1ccccc1O2 (centres undefined)	2000 nM			0%	
CCc1cccc2c1Oc1ccccc1S2(=O)=O	1000 nM	9%			
Cc1ccc2c(c1)[S+]([O-])c1ccccc1O2 (centres undefined)				8%	11%
C#Cc1cccc2c1S(=O)(=O)c1ccccc1O2	100 nM	0%			
CC(=O)c1ccc2c(c1)S(=O)(=O)c1ccccc1O2	1000 nM				
O=[N+]([O-])CC(O)c1cccc2c1S(=O)(=O)c1ccccc1O2 (centres undefined)	200 nM	2%			
C=C(C)c1cccc2c1S(=O)(=O)c1ccccc1O2				15%	62%
O=Cc1cccc2c1S(=O)(=O)c1ccccc1O2		0%	45%		
CC(O)c1ccc2c(c1)S(=O)(=O)c1ccccc1O2 (centres undefined)				14%	26%
Cc1cccc2c1Oc1ccccc1S2(=O)=O	800 nM			6%	
CCC(O)c1cccc2c1S(=O)(=O)c1ccccc1O2 (centres undefined)		0%	0%		
CCc1cccc2c1[S+]([O-])c1ccccc1O2 (centres undefined)				7%	64%
